Assay results as given in ChEMBL document CHEMBL1817631, “Synthesis and characterization of tritylthioethanamine derivatives with potent KSP inhibitory activity” (Bioorg Med Chem, 2011).
Active and inactive are the calls of the source. No cut-off for these calls is given here.

Assays:
HeLa [1] = assay: Induction of KSP depletion in human HeLa cells after 4 hrs by immunofluorescence analysis relative to STLC; type: functional
Summary of the method: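 HeLa cells in MEM/Earle's BSS with 10% FBS at 37°C, 5% CO2 were exposed 4 h to DMSO-dissolved compound over a range of doses. They were then fixed in 100% MeOH at −20°C (≥30 min), rehydrated in PBS, blocked in PBS-5% BSA, and stained overnight at 4°C with mouse anti-KSP plus rabbit anti-EB1 (microtubules). DNA was counterstained. Green channel was imaged at equal exposure.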

CAKI-1 = assay: Growth inhibition of human Caki1 cells; type: functional
SR = assay: Growth inhibition of human SR cells; type: functional
HCC 2998 = assay: Growth inhibition of human HCC2998 cells; type: functional
SK-OV-3 = assay: Growth inhibition of human SKOV3 cells; type: functional
ACHN = assay: Growth inhibition of human ACHN cells; type: functional
SF-295 = assay: Growth inhibition of human SF295 cells; type: functional
HT-29 = assay: Growth inhibition of human HT-29 cells; type: functional
TK-10 = assay: Growth inhibition of human TK10 cells; type: functional
NCI-H322M = assay: Growth inhibition of human NCI-H322M cells; type: functional
A549 = assay: Growth inhibition of human A549 cells; type: functional
SN12C = assay: Growth inhibition of human SN12C cells; type: functional
SF-268 = assay: Growth inhibition of human SF268 cells; type: functional
NCI-H522 = assay: Growth inhibition of human NCI-H522 cells; type: functional
HCT-15 = assay: Growth inhibition of human HCT15 cells; type: functional
[2] = target: Centromere-associated protein E (Homo sapiens) (UniProt Q02224); assay: Inhibition of CENP-E
Summary of the method: (§1)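 Microtubule-activated ATPase end-point assay with kinesin motor domain at 0.08 μg/μl final. Reactions were started with 2 mM ATP, run 5 min at room temperature, and stopped with CytoPhos. After 10 min more, absorbance was read at 650 nm. Compounds were tested at 0.25–10 μM against a 0.1% DMSO control, in triplicate. IC50 came from four-parameter non-linear regression.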

UACC-257 = assay: Growth inhibition of human UACC257 cells; type: functional
HeLa [3] = assay: Effect on interphase microtubule organization in human HeLa cells at 1 uM; type: functional, cell-based
Summary of the method: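 HeLa cells were grown in MEM/Earle's BSS with 10% FBS at 37 °C and 5% CO2, then treated 4 h with 1 μM compound or 0.1% DMSO carrier. Cells were fixed in 100% MeOH at −20 °C and blocked in PBS-5% BSA. They were stained overnight at 4 °C with mouse anti-tubulin and for DNA, then imaged by epifluorescence with structured illumination.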

K562 = assay: Growth inhibition of human K562 cells; type: functional
786-0 = assay: Growth inhibition of human 786-0 cells; type: functional
SNB-19 = assay: Growth inhibition of human SNB19 cells; type: functional
UACC-62 = assay: Growth inhibition of human UACC62 cells; type: functional
NCI-H226 = assay: Growth inhibition of human NCI-H226 cells; type: functional
OVCAR-3 = assay: Growth inhibition of human OVCAR3 cells; type: functional
HOP-62 = assay: Growth inhibition of human HOP62 cells; type: functional
OVCAR-5 = assay: Growth inhibition of human OVCAR5 cells; type: functional
[4] = Growth inhibition of human […] cells; type: functional
[5] = target: Kinesin-like protein KIF2C (Homo sapiens) (UniProt Q99661); assay: Inhibition of MACK; summary of the method: as §1
Malme-3M = assay: Growth inhibition of human MALME-3M cells; type: functional
KM12 = assay: Growth inhibition of human KM12 cells; type: functional
OVCAR-8 = assay: Growth inhibition of human OVCAR8 cells; type: functional
LOX IMVI = assay: Growth inhibition of human LOXIMVI cells; type: functional
HeLa [6] = assay: Induction of KSP depletion in human HeLa cells after 4 hrs by immunofluorescence analysis; type: functional, cell-based
Summary of the method: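 HeLa cells were treated 4 h across a concentration series of compound in DMSO, then fixed in 100% MeOH at −20 °C. They were probed overnight at 4 °C with mouse anti-KSP and rabbit anti-EB1 to mark microtubules, with Alexa Fluor secondaries and DNA counterstain. KSP (green channel) images were taken at equivalent exposure times.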

M14 = assay: Growth inhibition of human M14 cells; type: functional
SK-MEL-28 = assay: Growth inhibition of human SK-MEL-28 cells; type: functional
EKVX = assay: Growth inhibition of human EKVX cells; type: functional
COLO 205 = assay: Growth inhibition of human COLO205 cells; type: functional
SW-620 = assay: Growth inhibition of human SW620 cells; type: functional
CCRF-CEM = assay: Growth inhibition of human CCRF-CEM cells; type: functional
SF-539 = assay: Growth inhibition of human SF539 cells; type: functional
UO-31 = assay: Growth inhibition of human UO31 cells; type: functional

Sequence of Kinesin-like protein KIF2C (Homo sapiens) (Q99661 whole entry): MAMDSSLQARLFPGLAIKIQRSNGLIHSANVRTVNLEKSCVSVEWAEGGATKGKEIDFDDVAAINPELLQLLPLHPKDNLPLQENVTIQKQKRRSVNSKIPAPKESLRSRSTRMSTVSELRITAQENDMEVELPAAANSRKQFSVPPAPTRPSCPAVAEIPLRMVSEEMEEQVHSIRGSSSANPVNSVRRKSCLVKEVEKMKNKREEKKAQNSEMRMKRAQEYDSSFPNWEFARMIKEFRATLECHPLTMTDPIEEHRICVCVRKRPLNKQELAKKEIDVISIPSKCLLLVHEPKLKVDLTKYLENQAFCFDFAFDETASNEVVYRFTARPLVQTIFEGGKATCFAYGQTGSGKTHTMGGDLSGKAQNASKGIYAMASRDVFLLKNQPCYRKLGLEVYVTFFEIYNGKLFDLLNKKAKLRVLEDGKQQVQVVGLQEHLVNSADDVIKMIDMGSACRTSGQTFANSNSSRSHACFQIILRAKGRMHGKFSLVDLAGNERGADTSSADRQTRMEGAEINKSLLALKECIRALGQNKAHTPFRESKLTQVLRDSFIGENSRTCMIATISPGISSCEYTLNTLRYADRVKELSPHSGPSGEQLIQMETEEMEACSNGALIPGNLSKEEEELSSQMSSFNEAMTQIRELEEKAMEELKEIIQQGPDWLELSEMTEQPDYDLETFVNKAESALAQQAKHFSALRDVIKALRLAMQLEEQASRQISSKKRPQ
Sequence of Centromere-associated protein E (Homo sapiens) (Q02224 whole entry, the tested form may be a part): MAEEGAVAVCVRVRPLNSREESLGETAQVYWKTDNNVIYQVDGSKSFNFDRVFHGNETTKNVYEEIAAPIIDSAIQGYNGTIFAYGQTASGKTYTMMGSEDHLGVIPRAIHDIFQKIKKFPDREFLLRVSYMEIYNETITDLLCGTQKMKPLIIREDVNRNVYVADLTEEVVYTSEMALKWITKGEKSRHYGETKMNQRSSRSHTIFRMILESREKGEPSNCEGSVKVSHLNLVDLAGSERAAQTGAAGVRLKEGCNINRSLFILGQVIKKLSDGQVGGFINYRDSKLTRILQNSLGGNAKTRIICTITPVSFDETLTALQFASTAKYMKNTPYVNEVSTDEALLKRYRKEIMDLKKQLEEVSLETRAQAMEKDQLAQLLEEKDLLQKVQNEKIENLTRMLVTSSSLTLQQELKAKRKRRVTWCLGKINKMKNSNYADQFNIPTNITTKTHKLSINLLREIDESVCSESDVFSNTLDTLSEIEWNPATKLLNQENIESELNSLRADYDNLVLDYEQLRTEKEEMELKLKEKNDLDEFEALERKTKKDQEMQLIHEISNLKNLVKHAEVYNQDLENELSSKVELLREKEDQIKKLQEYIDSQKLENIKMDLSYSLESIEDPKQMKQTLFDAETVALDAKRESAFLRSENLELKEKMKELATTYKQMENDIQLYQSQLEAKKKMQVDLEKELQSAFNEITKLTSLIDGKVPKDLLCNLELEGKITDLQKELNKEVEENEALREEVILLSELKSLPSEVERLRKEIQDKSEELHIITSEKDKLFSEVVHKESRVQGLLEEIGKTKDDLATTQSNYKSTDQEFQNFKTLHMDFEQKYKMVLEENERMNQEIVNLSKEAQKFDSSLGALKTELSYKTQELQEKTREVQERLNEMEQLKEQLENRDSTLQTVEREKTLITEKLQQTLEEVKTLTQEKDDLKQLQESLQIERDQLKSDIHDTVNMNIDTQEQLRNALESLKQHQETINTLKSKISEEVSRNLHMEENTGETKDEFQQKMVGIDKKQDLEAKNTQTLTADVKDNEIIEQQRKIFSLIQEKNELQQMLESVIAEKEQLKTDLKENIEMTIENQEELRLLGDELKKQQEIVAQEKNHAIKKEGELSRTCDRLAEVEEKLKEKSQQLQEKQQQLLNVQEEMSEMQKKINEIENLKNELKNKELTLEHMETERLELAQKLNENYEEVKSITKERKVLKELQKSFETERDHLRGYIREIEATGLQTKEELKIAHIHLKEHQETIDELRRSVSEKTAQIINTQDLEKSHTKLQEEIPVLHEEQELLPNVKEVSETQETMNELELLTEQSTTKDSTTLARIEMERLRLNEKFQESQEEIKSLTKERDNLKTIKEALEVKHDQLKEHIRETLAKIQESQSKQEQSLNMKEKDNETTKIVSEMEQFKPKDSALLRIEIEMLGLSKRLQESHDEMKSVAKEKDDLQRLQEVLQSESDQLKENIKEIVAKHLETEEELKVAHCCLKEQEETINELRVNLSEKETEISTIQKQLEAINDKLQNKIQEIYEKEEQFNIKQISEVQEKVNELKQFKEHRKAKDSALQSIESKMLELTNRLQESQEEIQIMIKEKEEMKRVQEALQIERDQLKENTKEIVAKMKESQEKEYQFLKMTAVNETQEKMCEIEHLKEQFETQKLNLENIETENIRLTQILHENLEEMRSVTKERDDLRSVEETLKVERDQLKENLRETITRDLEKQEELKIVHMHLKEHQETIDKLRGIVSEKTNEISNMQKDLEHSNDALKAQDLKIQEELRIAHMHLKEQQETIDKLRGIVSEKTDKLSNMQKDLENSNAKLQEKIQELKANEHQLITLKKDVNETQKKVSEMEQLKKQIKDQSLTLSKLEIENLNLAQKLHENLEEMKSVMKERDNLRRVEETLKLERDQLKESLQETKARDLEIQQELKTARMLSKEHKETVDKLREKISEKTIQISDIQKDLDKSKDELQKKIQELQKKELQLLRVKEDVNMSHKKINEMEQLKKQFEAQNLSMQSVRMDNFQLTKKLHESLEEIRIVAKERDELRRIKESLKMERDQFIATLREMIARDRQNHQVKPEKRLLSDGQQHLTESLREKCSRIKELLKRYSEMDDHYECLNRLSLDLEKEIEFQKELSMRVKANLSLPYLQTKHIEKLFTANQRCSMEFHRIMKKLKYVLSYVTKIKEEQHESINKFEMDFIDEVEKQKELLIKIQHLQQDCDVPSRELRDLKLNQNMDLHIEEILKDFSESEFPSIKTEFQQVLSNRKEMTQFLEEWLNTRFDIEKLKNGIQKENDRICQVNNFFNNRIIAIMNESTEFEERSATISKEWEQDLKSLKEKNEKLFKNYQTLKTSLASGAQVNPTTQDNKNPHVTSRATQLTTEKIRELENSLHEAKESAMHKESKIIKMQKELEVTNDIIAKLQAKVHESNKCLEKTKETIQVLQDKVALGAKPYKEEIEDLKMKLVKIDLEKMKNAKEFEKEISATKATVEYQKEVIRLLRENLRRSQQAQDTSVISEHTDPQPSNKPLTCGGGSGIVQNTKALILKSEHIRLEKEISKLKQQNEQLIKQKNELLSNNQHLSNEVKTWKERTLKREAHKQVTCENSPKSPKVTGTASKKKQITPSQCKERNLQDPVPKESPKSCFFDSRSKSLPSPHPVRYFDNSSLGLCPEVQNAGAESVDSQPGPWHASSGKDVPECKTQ

SMILES: COc1ccc(C(SC[C@H](N)CO)(c2ccccc2)c2ccccc2)cc1
- fold change (FC) (HeLa [1]): 1.63
- GI50 (CAKI-1): 450 nM
- GI50 (SR): 10 nM
- GI50 (HCC 2998): 50 nM
- GI50 (SK-OV-3): 80 nM
- GI50 (ACHN): 490 nM
- GI50 (SF-295): 280 nM
- GI50 (HT-29): 340 nM
- GI50 (TK-10): 460 nM
- GI50 (NCI-H322M): 110 nM
- GI50 (A549): 330 nM
- GI50 (SN12C): 320 nM
- GI50 (SF-268): 110 nM
- GI50 (NCI-H522): 220 nM
- GI50 (HCT-15): 210 nM
- inhibition [2]: inactive
- GI50 (UACC-257): 540 nM
- Activity (HeLa [3]): inactive
- GI50 (K562): 60 nM
- GI50 (786-0): 440 nM
- GI50 (SNB-19): 250 nM
- GI50 (UACC-62): 250 nM
- GI50 (NCI-H226): 2750 nM
- GI50 (OVCAR-3): 200 nM
- GI50 (HOP-62): 510 nM
- GI50 (OVCAR-5): 390 nM
- GI50 [4]: 30 nM
- inhibition [5]: inactive
- GI50 (Malme-3M): 360 nM
- GI50 (KM12): 220 nM
- GI50 (OVCAR-8): 420 nM
- GI50 (LOX IMVI): 490 nM
- Activity (HeLa [6]): Dose-dependent effect
- GI50 (M14): 20 nM
- GI50 (SK-MEL-28): 620 nM
- GI50 (EKVX): 510 nM
- GI50 (COLO 205): 80 nM
- GI50 (SW-620): 70 nM
- GI50 (CCRF-CEM): 100 nM
- GI50 (SF-539): 260 nM
- GI50 (UO-31): 1100 nM
